Results taken from ChEMBL document CHEMBL1765005, “Small molecule antagonists of the urokinase (uPA): urokinase receptor (uPAR) interaction with high reported potencies show only weak effects in cell-based competition assays employing the native uPAR ligand” (Bioorg Med Chem, 2011).
Activity calls are given as the source filed them. The rule behind the calls is not given here. Residues, ends and D or L forms follow the SMILES beside them.

Assays:
Assay type in all cases: cell-based
[1] = molecular target: T1, Urokinase-type plasminogen activator/surface receptor (Homo sapiens, UniProt P00749+Q03405); assay: Inhibition of high molecular weight fluorescent labelled urokinase-type plasminogen activator binding to uPAR in PMA-stimulated human U937 cells at 10 nM preincubated for 30 mins by flow cytometry; details: U-937
Method in brief: (§1)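 U-937 cells were stimulated with 100 nM PMA (final) for 7–8 h at 37 °C, then resuspended at 1 × 10⁶ cells/mL in cold PBS (1 mM CaCl₂, MgCl₂) with 0.1% BSA, pH 7.4. Cells were pre-incubated with antagonist on ice for 30 min, then given 40 nM Alexa-488-HMW-uPA. After washing, cell fluorescence was read by dual-colour flow cytometry as % of the no-compound control; mean ± SD, n = 3.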

[2] = molecular target: T1, Urokinase-type plasminogen activator/surface receptor; assay: Inhibition of high molecular weight fluorescent labelled urokinase-type plasminogen activator binding to uPAR in PMA-stimulated human U937 cells at 100 nM preincubated for 30 mins by flow cytometry; details: U-937; method in brief: as §1
[3] = molecular target: T1, Urokinase-type plasminogen activator/surface receptor; assay: Inhibition of high molecular weight fluorescent labelled urokinase-type plasminogen activator binding to uPAR in PMA-stimulated human U937 cells at 100 uM preincubated for 30 mins by flow cytometry; details: U-937; method in brief: as §1
[4] = molecular target: T1, Urokinase-type plasminogen activator/surface receptor; assay: Inhibition of high molecular weight fluorescent labelled urokinase-type plasminogen activator binding to uPAR in PMA-stimulated human U937 cells at 10 uM preincubated for 30 mins by flow cytometry; details: U-937; method in brief: as §1
[5] = molecular target: T1, Urokinase-type plasminogen activator/surface receptor; assay: Inhibition of [125I]-labelled urokinase-type plasminogen activator binding to uPAR in human DU-145 cells by radioligand competition binding assay

Compound | inhibition [1] [%] | inhibition [2] [%] | inhibition [3] | inhibition [4] | IC50 [5] [nM]
N=C(N)NCCC[C@H](NC(=O)CNC(=O)[C@@H](N)CCC(=O)O)C(=O)CCl (HELM PEPTIDE1{E.G.R.[ClC[*:1]]}$$$$V2.0) | 80 | 90 | – | – | –
C#CCNCC(=O)N(CC(=O)N(CC(N)=O)CC(=O)NC(c1ccc(OC)cc1)c1ccc(OC)cc1)c1ccc2ccccc2c1 | – | – | 50% | 60% | –
CC(=O)N[C@@H](Cc1c[nH]c2ccccc12)C(=O)Nc1cccc(-c2ccc(C(=O)N[C@@H](Cc3ccccc3)C(=O)O)cc2)c1 | – | – | inactive | inactive | 0.8
